Legend:
[1] = folding enthalpy; higher = less favourable; fluorescence melt of hairpins on a sequencing array, two-state fit; settings: sodium 0.088 M
Outline: (§1)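 Cy3 fluorescence of library hairpins on a sequenced MiSeq flow cell, with annealed Cy3 and quencher oligos, was imaged in 50 mM Na-HEPES pH 8.0, 25 mM NaCl in 2.5 °C steps up to 60 °C. Signals were normalised to pre-quench Cy3 and to control variants. Melting temperature and folding enthalpy came from bootstrapped two-state fits, inverse-variance combined over four replicates. Fitted temperatures were raised by 9.35 °C to match UV melts.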

[2] = melting temperature; fluorescence melt of hairpins on a sequencing array, two-state fit, raised by 9.35 °C to match UV melts; settings: sodium 0.088 M
Outline: as §1

Sequence | folding enthalpy [1] [kcal/mol] | Tm [2] [°C]
GTGTCTGGAAACGGATAC ((.((.(....).)).)) | -17.2 | 36.6
GATCTGGGGTCAGATC ((((((....)))))) | -34.5 | 48.7
TGGAAGAAATTCCA (((((....))))) | -12.4 | 30.7
GAGGGAGGAAACCCCCTC (((((.(....).))))) | -28.5 | 46.3
GCGATAATCGC ((((...)))) | -20.7 | 44.4
GAGCGAGAAATCGCTC ((((((....)))))) | -30.4 | 67.4
GTAGGCGAAAGCCATTAC ((((((....)))..))) | -7.44 | 23
GATCCTCCTTAGGATC ((((((....)))))) | -36.8 | 50.9
GCAATCGAAAGATGTGC ((((((....))).))) | -25.5 | 39.5
GCCAATCGAAAGATAGGC (((.(((....))).))) | -35.6 | 52.1
GATCGGACGTCCGATC ((((((....)))))) | -47.5 | 62.7
GATCACCTCGTGATC ((((((...)))))) | -38.2 | 59.3
GATCTCAGCTGAGATC ((((((....)))))) | -46.8 | 54.9
GATCCCGATTGGGATC ((((((....)))))) | -36 | 59.1
GTATTCGAAAGAATAC ((((((....)))))) | -35.7 | 54.6
GCGTCGCGAAAGCTCCGC (((..((....))..))) | -21.1 | 46.8
GGCCGTCGAAAGACAGCC (((.(((....))).))) | -35.1 | 58.4
GCCGGTCGAAAGACAGGC (((.(((....))).))) | -41.7 | 69
GAGTCCGGAAACGAACTC ((((.((....)).)))) | -34.6 | 41.7
GATCCTGGCCAGGATC ((((((....)))))) | -47.6 | 61.3
GGTTGTGAAAACAACC ((((((....)))))) | -40.1 | 61.5
GGGATGCCGAAAGGCCCC (((..(((....)))))) | -15.6 | 46.6
GGTTCCACGAAAGTGACC (((..(((....)))))) | -15.1 | 31.6
GACCCCGGAAACGGGACC (..((((....))))..) | -8.3 | 28.1

Sequence | folding enthalpy [1] [kcal/mol] | Tm [2] [°C]
GTACGTGGAAACACGCAC ((.((((....)))).)) | -17.2 | 47.3
GTCAACCGAAAGGTGGAC (((.(((....))).))) | -30.5 | 56.2
GTGTTCGGAAACGAATGC (..((((....))))..) | -24.9 | 42.1
GCACCGCGAAAGCGTGC (((.(((....)))))) | -19 | 63.8
GCAAAGCGAAAGCGCTGC (((..((....))..))) | -16.9 | 57.4
ACGCAGAAATGCGT (((((....))))) | -21.7 | 55.7
GCGATGCCTCGC ((((....)))) | -20.5 | 50.4
GATCCAAACTGGATC ((((((...)))))) | -43 | 50.4
GATCTTGATAAGATC ((((((...)))))) | -21.6 | 43.6
GGGACTTCGAAAGAACCC (((..(((....)))))) | -5.69 | 29.8
GATCCAGCAATGGATC ((((((....)))))) | -41.6 | 56.8
GCGCGTGGAAACATGCGC ((((.((....)).)))) | -40.2 | 67.9
GTTAACACGAAAGTGAAC (((..(((....)))))) | -9.64 | 25.3
GGAATTCCGAAAGGATCC (((..(((....)))))) | -10.9 | 28
GATCGGTACGCCGATC ((((((....)))))) | -38.6 | 63.6
GGAGACGGAAACGTCTTC (.(((((....))))).) | -17.4 | 50.7
GTATAACGAAAGTTCTAC (((.(((....))).))) | -20 | 31.1
GGAGACGAAAGTCGATCC ((((((....)))..))) | -13 | 44
ATTGTGAAAACAAT (((((....))))) | -14.9 | 39
CGGATCGGAAACGAACCG (((.(((....))).))) | -42.7 | 52
GATCATGATCATGATC ((((((....)))))) | -52.3 | 51.4
GTGTTGCCGAAAGGCCAC (((..(((....)))))) | -10.3 | 57.8
GCTAGCGGAAACGTTGGC ((.(.((....)).).)) | -24.6 | 39.6

From the array DNA melting data of Ke et al. (doi:10.1101/2024.01.08.574731)
